Assay results published in ChEMBL document CHEMBL4145654, “Structure-Based Discovery of CF53 as a Potent and Orally Bioavailable Bromodomain and Extra-Terminal (BET) Bromodomain Inhibitor” (J Med Chem, 2018).

Key:
[1] = target: Bromodomain-containing protein 4 (Homo sapiens, UniProt O60885); test: Inhibition of FAM-labeled ZBA248 binding to recombinant human BRD4 bromodomain 1 (44 to 168 residues) expressed in Rosetta2 Escherichia coli DE3 cells after 30 mins by fluorescence polarization assay
Method in brief: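 Recombinant human BRD4 BD1 (residues 44−168) in a fluorescence polarization competitive binding assay, run as described in earlier work.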

MOLM-13 = test: Growth inhibition of human MOLM13 cells after 4 days by WST-8 assay; format: functional, cell-based; conditions: MOLM-13, 96 h
Method in brief: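 Leukemia cells, used within 3 months of thaw, were seeded at 10 000 cells/well and exposed to serially diluted compound in culture medium for 4 days. WST-8 reagent was added at 10% (v/v) final for 1−3 h, and absorbance was read at 450 nm. Readings were normalized to DMSO-treated cells, and the IC50 was fitted by nonlinear regression.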

MDA-MB-231 [2] = test: Growth inhibition of human MDA-MB-231 cells after 4 days by WST-8 assay; format: functional, cell-based; conditions: MDA-MB-231, 96 h
Method in brief: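 Cells used within 3 months of thaw. Breast cancer cells seeded at 3000 cells/well, then serially diluted compound added, cultured 4 days. Growth read by WST-8 (10% v/v final, 1−3 h, 450 nm). Readings normalized to DMSO-treated cells. IC50 by nonlinear regression.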

[3] = Plasma concentration in SCID mouse xenografted with human MDA-MB-231 cells at 50 mg/kg administered via oral gavage measured after 1 hr; format: ADME, organism-based
Method in brief: (§1)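 Limited PK in SCID mice bearing MDA-MB-231 tumors, 50 mg/kg given by oral gavage. Plasma and tumor tissue drug levels measured at two time points per compound. Values are the mean of two mice/tumors per time point.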

[4] = Plasma concentration in SCID mouse xenografted with human MDA-MB-231 cells at 50 mg/kg administered via oral gavage measured after 6 hrs; format: ADME, organism-based
Method in brief: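 SCID mice carrying MDA-MB-231 tumors dosed orally at 50 mg/kg. Plasma drug level determined by LC-MS/MS (positive-ion MRM, C18 column, formic acid/acetonitrile gradient). Value is the mean from two mice per time point.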

[5] = Drug uptake in tumor of SCID mouse xenografted with human MDA-MB-231 cells at 50 mg/kg administered via oral gavage measured after 1 hr; format: ADME, organism-based, Neoplasm; conditions: read-out: Drug uptake; method in brief: as §1
[6] = Drug uptake in tumor of SCID mouse xenografted with human MDA-MB-231 cells at 50 mg/kg administered via oral gavage measured after 6 hrs; format: ADME, organism-based, Neoplasm; conditions: read-out: Drug uptake; method in brief: as §1
[7] = Plasma concentration in SCID mouse xenografted with human MDA-MB-231 cells at 50 mg/kg administered via oral gavage measured after 0.5 hrs; format: ADME, organism-based; method in brief: as §1
[8] = Drug uptake in tumor of SCID mouse xenografted with human MDA-MB-231 cells at 50 mg/kg administered via oral gavage measured after 0.5 hrs; format: ADME, organism-based, Neoplasm; conditions: read-out: Drug uptake; method in brief: as §1
MDA-MB-231 [9] = test: Antitumor activity against human MDA-MB-231 cells xenografted in SCID mouse assessed as tumor growth inhibition at 50 mg/kg administered via oral gavage measured on day 44; format: functional; conditions: MDA-MB-231, po, 1056 h, read-out: TGI
Method in brief: (§2)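 Each SCID mouse received a single dorsal subcutaneous tumor of 5 × 10⁶ RS4;11 or MDA-MB-231 cells in 50% Matrigel. At about 100 mm3, mice were randomised to treatment or vehicle control groups. Dosing was by oral gavage at the stated schedules. Tumor volume was L × W²/2, and body weight was tracked. TGI versus vehicle at end of treatment was tested by unpaired two-tailed t-test.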

RS4-11 = test: Antitumor activity against human RS4:11 cells xenografted in SCID mouse assessed as tumor growth inhibition at 50 mg/kg administered via oral gavage measured on day 35; format: functional; conditions: RS4-11, po, 840 h, read-out: TGI; method in brief: as §2

Row | Structure (SMILES) | IC50 [1] [nM] | Ki [1] [nM] | IC50 (MOLM-13) [nM] | IC50 (MDA-MB-231 [2]) [nM] | also measured
1 | COc1cc2c(cc1-c1c(C)noc1C)[nH]c1nc(C)nc(Nc3c(C)c(C4CC4)nn3C)c12 | 51.7 | 15.8 | 201 | 319 | –
2 | COc1cc2c(cc1-c1c(C)noc1C)[nH]c1nc(C)nc(Nc3nn(C)c4cccnc34)c12 | 229 | 78 | – | – | –
3 | COc1cc2c(cc1-c1c(C)noc1C)[nH]c1nc(C)nc(Nc3nn(C)c4ccc(F)cc34)c12 | – | 16.7 | – | – | –
4 | COc1cc2c(cc1-c1c(C)noc1C)[nH]c1nc(C)nc(Nc3cc(C4CCC4)nn3C)c12 | 12.8 | 2 | 26.6 | 63.2 | –
5 | COc1cc2c(cc1-c1c(C)noc1C)[nH]c1nc(C)nc(Nc3cc(C)nn3C3CCC3)c12 | 14.3 | 2.6 | 38.8 | 26 | –
6 | COc1cc2c(cc1-c1c(C)noc1C)[nH]c1nc(C)nc(Nc3cc(C(C)(C)C)nn3C)c12 | 10.5 | 1.2 | 23 | 23.5 | concentration at 1 h [3]: 923 ng/mL; concentration at 6 h [4]: 458 ng/mL; concentration at 1 h [5]: 305 ng/g; concentration at 6 h [6]: 268 ng/g
7 | COc1cc2c(cc1-c1c(C)noc1C)[nH]c1nc(C)nc(Nc3cc(C(F)(F)F)nn3C)c12 | 15.8 | 3.1 | 56 | 156 | –
8 | COc1cc2c(cc1-c1c(C)noc1C)[nH]c1nc(C)nc(Nc3cc(C)nn3C3CCCC3)c12 | 4 | < 1 | 17.7 | 25 | –
9 | COc1cc2c(cc1-c1c(C)noc1C)[nH]c1nc(C)nc(Nc3cc(C(C)C)nn3C)c12 | – | < 1 | 11.7 | 26 | concentration at 1 h [3]: 6240 ng/mL; concentration at 6 h [4]: 1870 ng/mL; concentration at 1 h [5]: 736 ng/g; concentration at 6 h [6]: 166 ng/g
10 | COc1cc2c(cc1-c1c(C)noc1C)[nH]c1nc(C)nc(Nc3nn(C)c4ncccc34)c12 | 20.8 | 4.9 | – | – | –
11 | COc1ccc2c(Nc3nc(C)nc4[nH]c5cc(-c6c(C)noc6C)c(OC)cc5c34)nn(C)c2c1 | 196 | 66.5 | – | – | –
12 | COc1cc2c(cc1-c1c(C)noc1C)[nH]c1nc(C)nc(Nc3nn(C)c4ccccc34)c12 | 9.1 | 0.7 | – | – | –
13 | COc1cc2c(cc1-c1c(C)noc1C)[nH]c1nc(C)nc(Nc3c4c(nn3C)CCC4)c12 | 5.5 | < 1 | 5 | 67 | concentration at 1 h [3]: 4880 ng/mL; concentration at 6 h [4]: 1580 ng/mL; concentration at 1 h [5]: 1510 ng/g; concentration at 6 h [6]: 600 ng/g
14 | COc1cc2c(cc1-c1c(C)noc1C)[nH]c1nc(C)nc(Nc3nn(C)c4c(F)cccc34)c12 | 95.2 | 31 | – | – | –
15 | COc1cc2c(cc1-c1c(C)noc1C)[nH]c1nc(C)nc(Nc3cc(C)nn3C(C)(C)C)c12 | 4.4 | < 1 | 10.6 | 13.9 | concentration at 6 h [4]: 127 ng/mL; concentration at 0.5 h [7]: 3680 ng/mL; concentration at 6 h [6]: 621 ng/g; concentration at 0.5 h [8]: 5230 ng/g
16 | COc1cc2c(cc1-c1c(C)noc1C)[nH]c1nc(C)nc(Nc3cc(C)n(C)n3)c12 | 24.9 | 6.3 | 30.7 | 81.1 | –
17 | CCn1nc(C)cc1Nc1nc(C)nc2[nH]c3cc(-c4c(C)noc4C)c(OC)cc3c12 | 16.8 | 3.4 | 15.4 | 26.3 | –
18 | COc1cc2c(cc1-c1c(C)noc1C)[nH]c1nc(C)nc(Nc3nn(CCO)c4ccccc34)c12 | 9.8 | 1 | – | – | –
19 | COc1cc2c(cc1-c1c(C)noc1C)[nH]c1nc(C)nc(Nc3nn(C)c4ccncc34)c12 | 228 | 77.9 | – | – | –
20 | COc1cc2c(cc1-c1c(C)noc1C)[nH]c1nc(C)nc(Nc3cc(C)nn3C)c12 | 9.4 | 0.8 | 10.3 | 55.1 | –
21 | COc1cc2c(cc1-c1c(C)noc1C)[nH]c1nc(C)nc(Nc3n[nH]c4ccccc34)c12 | 11.8 | 1.7 | – | – | –
22 | COc1cc2c(cc1-c1c(C)noc1C)[nH]c1nc(C)nc(Nc3cc(C)nn3C(C)C)c12 | – | 0.5 | 5 | 29.6 | –
23 | COc1cc2c(cc1-c1c(C)noc1C)[nH]c1nc(C)nc(Nc3nn(C)c4cc(F)ccc34)c12 | 87.6 | 28.4 | – | – | –
24 | Cc1sc2c(c1C)C(c1ccc(Cl)cc1)=N[C@@H](CC(=O)Nc1ccc(O)cc1)c1nnc(C)n1-2 [BIRABRESIB] | – | – | – | – | inhibition in vivo at 50 mg/kg (MDA-MB-231 [9]): 21%; inhibition in vivo at 50 mg/kg (RS4-11): 33%
25 | COc1cc2c(cc1-c1c(C)noc1C)[nH]c1nc(C)nc(Nc3nn(C)c4cccc(F)c34)c12 | – | 21.5 | – | – | –
26 | COc1cc2c(cc1-c1c(C)noc1C)[nH]c1nc(C)nc(Nc3nn(C)c4c3CCCC4)c12 | – | < 1 | 41.9 | 58.3 | –
27 | COc1cc2c(cc1-c1c(C)noc1C)[nH]c1nc(C)nc(Nc3cc(C(C)(C)C(F)(F)F)nn3C)c12 | 13.8 | 2.4 | 75 | 164 | –
28 | COc1cc2c(cc1-c1c(C)noc1C)[nH]c1nc(C)nc(Nc3c4c(nn3C)CCCC4)c12 | 4.9 | < 1 | 11.3 | 17.5 | concentration at 1 h [3]: 2980 ng/mL; concentration at 6 h [4]: 1150 ng/mL; concentration at 1 h [5]: 466 ng/g; concentration at 6 h [6]: 132 ng/g
